Platelet DG rel – inhibitors of platelet dense granule secretion, primary screen, cell-based, MLPCN, human platelets; human platelet-rich plasma, SFLLRN dense granule ATP release, luminescence; inhibition, %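 (compounds screened at 7.5 µM in platelet-rich plasma)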; 300,000 compounds, 0.22% hits;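 active = mean replicate score, as percent of positive control, at or above 50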
PPC-1+TRAIL kill – compounds killing PPC-1 cancer cells with TRAIL present, primary screen, TRAIL potentiator project, ATPLite luminescence, uHTS. PPC-1 cells + TRAIL, ATPLite viability luminescence. cell killing (% activity), % at 4 µM or 5 µM. 220,000 compounds, 0.41% hits;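 active = cell killing above 50% in the first pass at 4 µM, then a duplicate retest at 5 µM averaging 50% or more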;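 note: plate controls were cells with TRAIL plus DMSO for no effect and medium-only wells lacking cells for full effect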
FLuc stim CS – FLuc activators, initial screening, artefact control for FLuc-dependent activation tests, biochemical, ATPlite luminescence; Luciferin 4-monooxygenase (Photinus pyralis), P08659; ATPlite luciferase biochemical, 10 min; 0 = ATP-free wells, 1 = DMSO control; activation factor at 10 µM; 200,000 tested, under 10 active; AID 1027, 2008;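 active = luciferase activation factor, scaled between plate controls, of at least 2 with compound at 10 µM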
Target sequence (P08659 whole entry, looked up): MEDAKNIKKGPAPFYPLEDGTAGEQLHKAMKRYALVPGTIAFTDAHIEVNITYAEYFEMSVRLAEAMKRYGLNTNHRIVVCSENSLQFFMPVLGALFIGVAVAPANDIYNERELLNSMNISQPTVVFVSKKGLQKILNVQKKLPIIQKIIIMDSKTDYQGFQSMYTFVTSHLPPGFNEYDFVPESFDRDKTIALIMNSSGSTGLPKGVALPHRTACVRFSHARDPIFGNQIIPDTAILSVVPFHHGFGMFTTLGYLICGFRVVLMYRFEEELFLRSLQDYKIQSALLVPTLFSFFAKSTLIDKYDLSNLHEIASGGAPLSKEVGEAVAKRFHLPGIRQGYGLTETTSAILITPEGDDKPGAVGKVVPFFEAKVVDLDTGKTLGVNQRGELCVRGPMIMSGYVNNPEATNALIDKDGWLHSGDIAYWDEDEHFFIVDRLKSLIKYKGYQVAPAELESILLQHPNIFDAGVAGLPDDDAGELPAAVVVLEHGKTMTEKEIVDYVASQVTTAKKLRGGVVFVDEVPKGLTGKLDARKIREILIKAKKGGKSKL
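System: cell-free luciferase reagent; medium: PBS as buffer for the ATP substrate; doses: test compounds dosed from 2 mM stocks in 100% DMSO; incubation: 10 min, room temperature; measured by: luminescence from luciferase reaction; read-out: luciferase activation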
FLuc inh counter – firefly luciferase enzyme inhibitors, primary screen, artefact control for luciferase-based inhibitor screens, biochemical, luminescence, ATPLite; Luciferin 4-monooxygenase (Photinus pyralis), P08659; 10 min; inhibition, % at 10 µM; 200,000 compounds, 1.5% hits;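 active = inhibition above about 50% when tested at 10 µM, limit read from the data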
C8 TRAIL sens – viability loss with TRAIL in NB7+C8 cells, primary screen, TRAIL sensitizer project, cell-based, ATPlite luminescence; 360,000 compounds, 1% hits; inhibition (viability loss, TRAIL sensitization), % at 10 µM; AID 624354, 2012;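 active = compounds causing at least 50% loss of cell viability in the single-dose screen, relative to plate controls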
* marks the source's active call; other numbers are inactive results; . = no result shown. In the library only some 1.6% were active in any assay of this set; here they are far more common.

SMILES | Platelet DG rel | PPC-1+TRAIL kill | FLuc stim CS | FLuc inh counter | C8 TRAIL sens
Cc1cc(NC(=O)c2ccc3c(c2)OCCO3)no1 | 1 | 42 | 0.1 | 93* | 87*
Cn1cccc1/C=C1\Cc2ccccc2C1=O | 36 | -2 | 0.4 | 58* | 16
COc1cc(C=C2C(=O)C=CC2=O)ccc1O | . | . | . | . | 28
OCC1OC(n2ccc3c2ncn2ncnc32)C(O)C1O (stereo not drawn) | . | . | . | . | 82*
CC1(C)N=C(N)N=C(N)N1c1ccc(Oc2ccc(Cl)cc2)c(Cl)c1 | 1 | . | . | . | 58*
Cc1ccc(-n2nc3cc(C)c(N)cc3n2)cc1 | 3 | 2 | 0.2 | 81* | 12
O=C(Nc1nc2ccccc2[nH]1)c1cccc(F)c1 | 10 | . | . | . | 43
CN=c1scc(-c2ccccc2F)n1/N=C(\C)c1cccnc1 | -5 | 42 | 0.3 | 73* | 63*
Cc1cccc(/C(N)=N/OC(=O)c2ccoc2C)c1 | 37 | . | . | . | 91*
NC1=NC[C@H](CC2CCCCC2)N1CCc1cc(C(F)(F)F)cc(C(F)(F)F)c1 | 8 | 12 | . | . | 60*
CCn1nnc(NC(=O)c2cccnc2Cl)n1 | -5 | 2 | 1 | -5 | -2
O=C(NC1CCCCC1)C(c1ccc(C(F)(F)F)cc1)n1c(=O)c(-c2cc3ccccc3[nH]2)nc2ccccc21 (stereo not drawn) | . | . | . | . | 21
Oc1ccc(/C=N/NC(=S)Nc2cccnc2)c(O)c1 | -11 | 28 | 0.9 | 13 | 80*
CCN(CC)c1ccc(/C=C(\C#N)c2ccccn2)cc1 | 9 | 62* | 0.2 | 85* | 81*
FC(F)(F)c1cccc(CC2CN(Cc3ccccc3)Cc3ccccc3N2c2cc(Cl)cc(Cl)c2)c1 (stereo not drawn) | . | . | . | . | 60*
COc1ccc(-c2cnc3c(NC(C)=O)cc(-c4ccc(C(=O)N5CCOCC5)cc4)cn23)cc1OC | . | . | . | . | 15
COCCCNC(=O)c1cccc2c(-c3cccc(C(N)=O)c3)coc12 | . | . | . | . | -26
CC1=NNC(=O)/C1=C\c1cn(-c2ccccc2)nc1-c1ccc(Cl)cc1 | 8 | 2 | 1.1 | -9 | 87*
FC(F)(F)Oc1ccc(Nc2nc3ccccc3o2)cc1 | 2 | -17 | 1 | 5 | 1
CC(/C=C/c1ccccc1)=N/NC(=O)c1cc([N+](=O)[O-])cc([N+](=O)[O-])c1 | . | 27 | 1 | -2 | 52*
O=C(Cn1nnc(-c2ccccc2)c1COc1ccc2ccccc2c1)NCC1CC1 | . | . | . | . | 1
N#CC(C#N)=C1SC(=Nc2ccccc2)C(=Nc2ccccc2)N1c1ccccc1 | . | . | . | . | 92*
COc1ccc(NC(=O)c2nc[nH]c2C(=O)N(C)CCO)cc1 | . | . | . | . | 6
CCC(=O)N(C1=C(NC(C)C)C(=O)c2ccccc2C1=O)C(C)C | -2 | 11 | 1 | -2 | 13
C[C@@H]1CN([C@H](C)CO)C(=O)CCCn2nncc2CO[C@H]1CN(C)Cc1ccc(O)cc1 | . | . | . | . | -6
SMILES | Platelet DG rel | PPC-1+TRAIL kill | FLuc stim CS | FLuc inh counter | C8 TRAIL sens
O=C(Nc1ccc2c(c1)nc1n2CCOC1)c1ccccc1 | 5 | 12 | 0.6 | 37 | 33
Cc1ccc(C(=O)NC2CCSC2=O)cc1 (stereo not drawn) | -5 | 22 | 1.1 | -5 | -3
CCN(CC)c1ccc(C(=C2C=CC(=[N+](CC)CC)C=C2)c2ccc(N(CC)CC)cc2)cc1 | . | . | . | . | 88*
CC1(C)N=C(N)N=C(N)N1c1cc(Cl)ccc1Cl | . | . | . | . | -6
Cc1cc(C)nc(NC(=O)/C=C/c2ccc3c(c2)OCO3)c1 | 8 | 56* | 0.3 | 71* | 64*
Cc1[nH]c(=O)c(C#N)c(C)c1CSc1ncccn1 | 50* | . | . | . | -6
COc1ccc(CN=C2NN=C(c3ccc(Cl)cc3)CS2)cc1 | 3 | 16 | 0.9 | 6 | 10
COc1ccccc1/C=C/C1(C(=O)NC2CCCC2)CC(=O)N1c1ccc(C)cc1 (stereo not drawn) | -7 | 10 | 1.1 | -7 | 60*
N#C/C(=C/c1ccc(N2CCCCC2)o1)C(=O)Nc1ccc(Cl)cc1 | 10 | 7 | 0.7 | 31 | 23
N/C(=N\OC(=O)c1ccc([N+](=O)[O-])cc1)c1cccnc1 | 8 | -3 | 0.1 | 94* | 12
C=C(C)[C@@H]1C2=CC(C(=O)OC)=C(C[C@H](C(=C)C)[C@H]3O[C@H]3C3=C[C@H]1OC3=O)O2 | . | . | . | . | 77*
Cc1cc(N/N=C\c2ccccc2)nc(-c2ccccc2O)n1 | -4 | 34 | 0.4 | 65* | 56*
CCOc1cc(/C=C/c2cc(C(=O)O)c3ccccc3n2)ccc1O | 25 | 22 | 0.3 | 73* | 37
C=CCn1c(/N=C/c2ccc(N(C)C)cc2)nc2ccccc21 | 1 | 0 | 0.1 | 94* | -3
CCOc1ccc(-c2nnc(N)s2)cc1 | 7 | 33 | 0.4 | 58* | 25
CCn1c2ccccc2nc2cc3c(cc21)c(Cl)c(=O)c1ccccc13 | . | . | . | . | 79*
Cc1ccc(-n2nnc3c(SCC(=O)NCC4CCCO4)ncnc32)cc1 (stereo not drawn) | 3 | -10 | 0.4 | 55* | -2
Brc1ccc(-c2ncc(-c3ccccc3)cn2)cc1 | 2 | -2 | 0.7 | 32 | 10
COc1ccc(/C=C2\CCCC3C2=NN(C(=O)COC(=O)CNC(=O)c2ccccc2)C3c2ccc(OC)cc2)cc1 (stereo not drawn) | 0 | 20 | 1.1 | -6 | 59*
N#Cc1c(NC(=O)c2nc3ncccn3n2)sc2c1CCCCC2 | . | 12 | 0.4 | 57* | -4
CCc1nc2ccc(C(=O)Nc3cccc(NS(C)(=O)=O)c3)cn2c1N(CCC(C)C)CCN(C)C | . | . | . | . | 8
Cc1cccc(NC(=S)NNC(=O)c2csc(C)c2)c1 | -4 | 16 | 0.4 | 57* | 16
NC1=NC(=Nc2ccc(Br)cc2)c2ccccc21 | -2 | 21 | 0.5 | 53* | 7
CCCc1cc(=O)[nH]c(SCC(=O)c2c(N)n(C3CC3)c(=O)[nH]c2=O)n1 | . | . | . | . | 85*
Cc1nc(N)nc(N)c1-c1ccc([N+](=O)[O-])cc1 | . | . | . | . | 75*
SMILES | Platelet DG rel | PPC-1+TRAIL kill | FLuc stim CS | FLuc inh counter | C8 TRAIL sens
NC1=NC(=Nc2ccccc2)c2ccccc21 | 0 | 36 | 1 | -1 | 15
COc1ccc(/C=C/C(=O)c2ccoc2)cc1 | 13 | 10 | 0.6 | 45 | -1
O=c1[nH]c2ccccc2nc1/C=C/c1ccc(O)cc1 | 35 | 12 | 0.5 | 54* | 36
COc1cc(C=CC(=O)N2CCN(CC(=O)N3CCCC3)CC2)cc(OC)c1OC | . | . | . | . | 13
O=C1CCC2c3[nH]c4ccccc4c3CCN12 (stereo not drawn) | . | . | . | . | 12
COc1ccccc1C=C1CCc2ccccc2C1=O | . | . | . | . | 77*
COCCNC(=O)C1(C)CCCN(C(=O)c2ccc(F)cc2Cl)C1 (stereo not drawn) | . | . | . | . | -10
CC1(Cc2ccc(OC(F)(F)F)cc2)C(=O)Nc2c(Cl)ccc(Cl)c21 (stereo not drawn) | . | . | . | . | -4
CCN1C(=O)N2C[C@H]3CON(C)[C@H]3C[C@H]2c2ccccc21 | . | . | . | . | -4
O=C(CN1CCN(S(=O)(=O)c2ccc(F)cc2)CC1)Nc1ccc(Cl)c(C(F)(F)F)c1 | -5 | 0 | 1.1 | -6 | 60*
CN1/C(=C\C(=O)c2cccs2)Sc2ccccc21 | -5 | 28 | 0.2 | 82* | 64*

Screening results from PubChem.
